Our source for the IC50 values is BindingDB's records for doi:10.1021/acs.jmedchem.7b01557 (University of Colorado, 2018).

For orientation: IC50 means the point on the concentration scale where inhibition reaches its midpoint.

In this assay the target is T1, Toll-like receptor 7 (Homo sapiens, UniProt Q9NYK1).
T1 sequence (Q9NYK1 whole entry): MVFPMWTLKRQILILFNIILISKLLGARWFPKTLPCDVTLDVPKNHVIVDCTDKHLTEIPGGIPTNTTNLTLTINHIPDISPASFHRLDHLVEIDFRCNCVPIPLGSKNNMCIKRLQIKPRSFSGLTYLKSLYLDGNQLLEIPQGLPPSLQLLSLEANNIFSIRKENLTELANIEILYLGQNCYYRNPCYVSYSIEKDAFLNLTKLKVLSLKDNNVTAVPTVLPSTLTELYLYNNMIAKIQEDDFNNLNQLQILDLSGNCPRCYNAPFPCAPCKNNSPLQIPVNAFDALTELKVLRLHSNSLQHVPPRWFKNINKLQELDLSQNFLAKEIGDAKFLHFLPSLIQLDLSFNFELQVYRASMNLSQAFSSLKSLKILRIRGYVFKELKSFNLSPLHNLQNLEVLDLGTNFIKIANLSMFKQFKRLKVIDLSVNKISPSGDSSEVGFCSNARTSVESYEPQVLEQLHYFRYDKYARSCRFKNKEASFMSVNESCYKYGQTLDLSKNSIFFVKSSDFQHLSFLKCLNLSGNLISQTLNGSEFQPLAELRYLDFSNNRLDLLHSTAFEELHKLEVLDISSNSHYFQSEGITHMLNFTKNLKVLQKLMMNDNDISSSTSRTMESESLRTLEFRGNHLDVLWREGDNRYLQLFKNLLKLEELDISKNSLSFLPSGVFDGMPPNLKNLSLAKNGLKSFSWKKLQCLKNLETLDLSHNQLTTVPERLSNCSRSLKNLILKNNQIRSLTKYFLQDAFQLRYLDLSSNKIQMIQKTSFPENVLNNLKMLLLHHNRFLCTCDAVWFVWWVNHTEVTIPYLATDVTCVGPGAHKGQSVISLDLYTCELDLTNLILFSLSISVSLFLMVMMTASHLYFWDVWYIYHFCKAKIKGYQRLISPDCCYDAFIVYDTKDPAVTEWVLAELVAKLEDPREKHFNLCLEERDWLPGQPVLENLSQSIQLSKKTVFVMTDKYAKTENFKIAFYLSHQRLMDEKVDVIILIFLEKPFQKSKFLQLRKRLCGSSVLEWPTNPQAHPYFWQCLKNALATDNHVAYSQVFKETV
Put plainly: Antagonist activity at human TLR7 expressed in HEK293 cells assessed as inhibition of R848-induced NF-kappaB activation-mediated SEAP production after 24 hrs by Quanti-blue-based assay. The gist of the method: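 HEK293 cells stably carrying a human TLR plus an NF-κB-driven SEAP reporter, seeded 5×10^4/well for 24 h at 37 °C, then stimulated: Pam3CSK4 100 µg/mL (TLR1/2), Pam2CSK4 100 µg/mL, poly I:C 5 µg/mL (TLR3), LPS 20 ng/mL (TLR4), flagellin 100 ng/mL (TLR5), R848 1 µg/mL (TLR7, TLR8), CpG-ODN2006 1 µg/mL (TLR9). After 24 h with compound, supernatant mixed with QUANTI-Blue, 1 h 37 °C, OD 620 nm.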
Regarding `O=C(NNC(=O)c1ccccn1)c1ccc(OC(F)(F)F)cc1`, the IC50 turned out to be 22 µM.

For `O=C(NNC(=O)c1ccccn1)c1ccc(C(F)(F)F)cc1`, the IC50 came out at 17 µM.

For the molecule `CCc1ccc(-c2nc(C(=O)NNC(=O)c3ccccn3)cs2)cc1`, the IC50 came to 2.4 µM.

On to `Nc1cccnc1C(=O)NNC(=O)c1cccc(C(F)(F)F)c1`, for which the IC50 is 16 µM.

For `O=C(NNC(=O)c1csc(-c2ccc(F)cc2)n1)c1ccccn1`, the IC50 was 4.4 µM.

With `O=C(NNC(=O)c1ncccc1O)c1ccc(Cl)cc1`, the IC50 is 27.8 µM.

Regarding `Cc1ccc(-c2nc(C(=O)NNC(=O)c3ccccn3)cs2)cc1`, the IC50 came to 1.83 µM.

Take `O=C(NNC(=O)c1csc(-c2cccc(Cl)c2)n1)c1ccccn1`: the IC50 is 1 µM.

As to `O=C(NNC(=O)c1ccccn1)c1ccc(Cl)cc1`, the IC50 came to 24.7 µM.

`O=C(NNC(=O)c1csc(-c2cccnc2)n1)c1ccccn1`: the concentration for half-maximal inhibition (IC50) was found to be 23.2 µM.

`CN(C)c1ccc(-c2nc(C(=O)NNC(=O)c3ccccn3)cs2)cc1`: the half-maximal inhibitory concentration (IC50) was 1.9 µM.

Take `O=C(NNC(=O)c1csc(-c2ccccc2)n1)c1ccccn1`: the IC50 was found to be 5.8 µM.

Regarding `COc1ccc(-c2nc(C(=O)NNC(=O)c3ccccn3)cs2)cc1OC`, the IC50 was 3.9 µM.

As to `Cc1nc(C(=O)NNC(=O)c2cccc(Cl)c2)cs1`, the IC50 was found to be 60 µM.

With `Nc1nccnc1C(=O)NNC(=O)c1ccc(OC(F)(F)F)cc1`, the IC50 came to 27 µM.

As to `O=C(NNC(=O)c1ccccn1)c1cccc(C(F)(F)F)c1`, the IC50 was determined as 15 µM.

Take `O=C(NNC(=O)c1csc(-c2ccc(Cl)cc2)n1)c1ccccn1`: the IC50 was determined as 2.1 µM.

`Cc1nc(C(=O)NNC(=O)c2ccc(Cl)cc2)cs1`: the IC50 amounted to 44.8 µM.

As for `Nc1nccnc1C(=O)NNC(=O)c1ccc(C(F)(F)F)cc1`, the IC50 was found to be 25 µM.

As to `O=C(NNC(=O)c1ncccc1O)c1ccc(OC(F)(F)F)cc1`, the IC50 amounted to 7.9 µM.

For the molecule `O=C(NNC(=O)c1csc(-c2ccc(C(F)(F)F)cc2)n1)c1ccccn1`, the IC50 is 0.99 µM.

As to `O=C(NNC(=O)c1csc(-c2ccc(Cl)cc2Cl)n1)c1ccccn1`, the IC50 came out at 0.26 µM.

Consider `O=C(NNC(=O)c1csc(-c2cc(Cl)cc(Cl)c2)n1)c1ccccn1`, for which the IC50 was found to be 0.44 µM.

Consider `CC(C)c1nc(C(=O)NNC(=O)c2ccccn2)cs1`, for which the IC50 was 14 µM.

With `O=C(NNC(=O)c1csc(-c2cccc(C(F)(F)F)c2)n1)c1ccccn1`, the IC50 amounted to 1.02 µM.

With `O=C(NNC(=O)c1ncccc1O)c1ccc(C(F)(F)F)cc1`, the IC50 turned out to be 13.4 µM.

With `O=C(NNC(=O)c1csc(-c2cccc(F)c2)n1)c1ccccn1`, the IC50 amounted to 2.6 µM.

As to `O=C(NNC(=O)c1ncccc1O)c1cccc(C(F)(F)F)c1`, the IC50 turned out to be 14.2 µM.

In the case of `Cc1nc(C(=O)NNC(=O)c2ccccn2)cs1`, the IC50 was 30 µM.

Take `O=C(NNC(=O)c1csc(-c2cccc(Br)c2)n1)c1ccccn1`: the IC50 turned out to be 0.9 µM.

Turning to `O=C(NNC(=O)c1csc(-c2cccc(Cl)c2Cl)n1)c1ccccn1`, the IC50 worked out at 0.5 µM.

As for `O=C(NNC(=O)c1ncccc1O)c1ccc(Br)cc1`, the IC50 was found to be 17.3 µM.

`O=C(NNC(=O)c1ccccn1)c1ccc(Br)cc1`: the IC50 is 17 µM.

As for `COc1ccc(-c2nc(C(=O)NNC(=O)c3ccccn3)cs2)cc1`, the IC50 came to 3.09 µM.

For the molecule `Nc1nccnc1C(=O)NNC(=O)c1cccc(C(F)(F)F)c1`, the IC50 was determined as 38 µM.
